Consider 19 compounds from ChEMBL document CHEMBL1156947, “Halogenated analogs of 1'-acetoxychavicol acetate, Rev-export inhibitor from Alpinia galanga, designed from mechanism of action” (Bioorg Med Chem Lett, 2010).

Converted amounts (≈) assume the structure as drawn. Where only a bound is given, the exact number is not on record here.

Data set [1] concerns Human immunodeficiency virus 1. Description: Inhibition of HIV1 Rev nuclear export in Saccharomyces pombe expressing GST-NLS-GFP-RevNES fused protein assessed as cellular distribution after 3 hrs by fluorescence microscopy. An outline of the steps:
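Fission yeast colony grown 24 h at 37 °C in thiamine-free MM medium to induce the GST-NLS-GFP-RevNES fusion. Cells then exposed to samples in medium with 1% DMSO for 3 h at 37 °C. Fusion-protein distribution checked by fluorescence microscopy to give MIC values.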

Data set [2] is described as follows: Stability assessed as compound remaining up to 180 mins in presence of in fetal bovine serum. It counts as ADME. Conditions: cattle, 3 h. In short, it runs like this:
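Sample (0.2 mM ethanol stock) added to RPMI1640 containing 10% FBS, held at 37 °C for 0, 30, 60 or 180 min. Mixture extracted with EtOAc, residue taken up in acetonitrile. Remaining compound measured by reversed-phase HPLC (C18, acetonitrile–water gradient, UV 220 nm), in triplicate.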

Data set [3] can be described thus: Inhibition of HIV1 HA-tagged Rev nuclear export expressed in human HeLa cells assessed as cellular localization after 12 hrs by FITC-labelled indirect fluorescence microscopy. It counts as cell-based. Conditions: Human immunodeficiency virus 1, HeLa. An outline of the steps: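 HeLa cells (1.0 × 10^5) grown on coverslips in DMEM with 10% FBS, 37 °C, 5% CO2, 24 h. Co-transfected 16 h with plasmids for HA-tagged Rev and Gag (pCRRE/ΔRev). Samples added in medium with 1% DMSO, 12 h at 37 °C. Cells fixed in 4% formaldehyde, methanol-treated, blocked with 10% FBS, then anti-HA and FITC anti-mouse IgG. Rev localization scored by fluorescence microscopy and image analysis.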

As for `C=C[C@H](OC(=O)OC(C)(C)C)c1ccc(OC(=O)OC(C)(C)C)cc1`, the MIC in data set [1] is greater than 50 µM. Besides, the Stability entry in data set [2] is “Stable”.
The IC50 is the point on the concentration scale where inhibition reaches its midpoint. Take `C=C[C@H](OC(C)=O)c1ccc(OC(C)=O)c(Br)c1`: in data set [1], the MIC is 1.7 µM (≈ 0.532 µg/mL). Moreover, the IC50 in data set [3] came out at 490 nM.
Take `C=C[C@H](OC(=O)C(C)C)c1ccc(OC(C)=O)cc1`: the MIC in data set [1] is 19 µM (≈ 4.98 µg/mL).
On the same count and under the same terms, the result for `C=C[C@H](OC(=O)OC(C)C)c1ccc(OC(C)=O)cc1` reads greater than 50 µM.
Take `C=C[C@H](OC(=O)OCC)c1ccc(OC(=O)OCC)cc1`: the MIC in data set [1] is 25 µM (≈ 7.36 µg/mL). Moreover, the Stability result in data set [2] was “Stable”.
Consider `C=C[C@H](OC(C)=O)c1ccc(OC(C)=O)c(F)c1`, for which the MIC in data set [1] is 1.7 µM (≈ 0.429 µg/mL). Moreover, the concentration for half-maximal inhibition (IC50) in data set [3] stood at 480 nM.
Consider `C=C[C@H](OC(=O)CCC)c1ccc(OC(C)=O)cc1`, for which, in data set [1], the MIC came to 19 µM (≈ 4.98 µg/mL).
`C=C[C@H](OC(=O)NC(C)(C)C)c1ccc(OC(=O)NC(C)(C)C)cc1`: the MIC in data set [1] was greater than 50 µM. In data set [2], the Stability entry is “Stable”.
The matching figures for `C=C[C@H](OC(=O)NCC)c1ccc(OC(=O)NCC)cc1`: greater than 50 µM and “Stable”.
Consider `C=C[C@H](OC(=O)NC)c1ccc(OC(=O)NC)cc1`, for which the MIC in data set [1] is greater than 50 µM. Moreover, the Stability entry in data set [2] is reported as “Stable”.
Consider `C=C[C@H](OC(C)=O)c1ccc(OC(C)=O)c(F)c1F`, for which the MIC in data set [1] stood at 1.4 µM (≈ 0.378 µg/mL). In addition, the IC50 in data set [3] stood at 130 nM.
In the same order, the values of `C=C[C@H](OC(C)=O)c1ccc(OC(C)=O)cc1` [1'-ACETOXYCHAVICOL ACETATE] are 4.3 µM and 980 nM.
Take `C=C[C@H](OC(=O)OC)c1ccc(OC(=O)OC)cc1`: the MIC in data set [1] was 25 µM (≈ 6.66 µg/mL). The Stability result in data set [2] is listed as “Stable”.
For `C=C[C@H](OC(C)=O)c1ccc(OC(C)=O)c(Cl)c1`, in data set [1], the MIC is 2.2 µM (≈ 0.591 µg/mL). For the same compound, the IC50 in data set [3] was 620 nM.
With `C=C[C@H](OC(=O)OCCC)c1ccc(OC(=O)OCCC)cc1`, in data set [1], the MIC was determined as 10 µM (≈ 3.22 µg/mL). For the same compound, in data set [2], the Stability entry is reported as “Stable”.
Consider `C=C[C@H](OC(=O)OCCC)c1ccc(OC(C)=O)cc1`, for which, in data set [1], the MIC worked out at 26 µM (≈ 7.24 µg/mL).
Consider `C=C[C@H](OC(=O)NC(C)C)c1ccc(OC(=O)NC(C)C)cc1`, for which, in data set [1], the MIC is greater than 50 µM. The Stability result in data set [2] is reported as “Stable”.
The matching figures for `C=C[C@H](OC(=O)NCCC)c1ccc(OC(=O)NCCC)cc1`: greater than 50 µM and “Stable”.
Turning to `C=C[C@H](OC(=O)OC(C)C)c1ccc(OC(=O)OC(C)C)cc1`, in data set [1], the MIC was greater than 50 µM. In addition, the Stability result in data set [2] is given as “Stable”.
